Ends that are not written are not given here. ABA = azidobenzoic acid, photoreactive group linked to the lysine of the peptide
Assays:
[1] = system: T1 thymocytes; assay: Fetal thymic organ culture; format: cell-based, mouse; details: high concentrations (100 μM shown in Fig. 1 D)
Outline: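 E15 fetal thymi from T1 β2m−/− Rag−/− TCR transgenic mice were cultured 7 d without peptide or with 1 μM exogenous peptide, with 0.2 μM and 100 μM also shown for two variants. Cells were stained for CD4, CD8α and/or CD8β and read by flow cytometry.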

[2] = system: S14 thymocytes; assay: Fetal thymic organ culture; format: cell-based, mouse; details: S14 TCR transgenic FTOC
Outline: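 Fetal thymi (E15) from Rag−/− β2m−/− S14 TCR transgenic mice were cultured for 7 d with peptide variants. Thymocytes were stained for CD4, CD8α and/or CD8β and analysed by flow cytometry.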

[3] = target: H-2K^d (Mus musculus, UniProt P01902); assay: Peptide binding to H-2K^d; details: unpublished data
Sequence of H-2K^d (P01887 21-119): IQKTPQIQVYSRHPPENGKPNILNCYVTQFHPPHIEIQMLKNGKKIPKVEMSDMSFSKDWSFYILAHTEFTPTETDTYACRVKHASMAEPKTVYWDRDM
Sequence of H-2K^d (P01902 22-368): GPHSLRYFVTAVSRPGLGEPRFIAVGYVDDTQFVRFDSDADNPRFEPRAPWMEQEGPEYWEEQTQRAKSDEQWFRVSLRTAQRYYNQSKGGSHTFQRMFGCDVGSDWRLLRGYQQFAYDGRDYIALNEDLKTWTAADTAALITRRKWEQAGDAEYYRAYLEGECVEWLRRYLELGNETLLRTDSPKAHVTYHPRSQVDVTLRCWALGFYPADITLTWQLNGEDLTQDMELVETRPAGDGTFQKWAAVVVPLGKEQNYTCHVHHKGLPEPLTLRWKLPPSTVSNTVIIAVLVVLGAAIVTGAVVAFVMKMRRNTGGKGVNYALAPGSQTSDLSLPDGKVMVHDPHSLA

Row | Substance | Selection outcome in FTOC at high peptide concentrations [1] | Selecting potential in FTOC [2] | Affinity for H-2K^d relative to 4P [3]
1 | 4A: variant of SYIPSAEK(ABA)I with proline at position 4 replaced by alanine (SYIASAEK(ABA)I) | could induce negative selection |  | 
2 | 4L: variant of SYIPSAEK(ABA)I with proline at position 4 replaced by leucine (SYILSAEK(ABA)I) |  | threshold ligand | fivefold lower affinity than 4P
3 | 4S: variant of SYIPSAEK(ABA)I with proline at position 4 replaced by serine (SYISSAEK(ABA)I) | could induce negative selection |  | 

From paper PMC2118488 (The Journal of Experimental Medicine, 2007)
